Laboratory results published in ChEMBL document CHEMBL4130609, “Nitrobenzoyl Sesquiterpenoids with Cytotoxic Activities from a Marine-Derived Aspergillus ochraceus Fungus” (J Nat Prod, 2018).

Tests used:
[1] = test system: OS-RC-2; assay: Cytotoxicity against human OS-RC2 cells after 72 hrs by CCK8 assay; assay type: functional, cell-based; conditions: OS-RC-2, 72 h
In short: (§1)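 ACHN cells grown in MEM with 10% FBS; OS-RC-2 and 786-O cells grown in RPMI1640 with 10% FBS. Seeded at 400 to 800 cells/well and treated with a 9-point series from 100 down to 0.00153 μM, or solvent control, for 72 h. Viability read by CCK-8 absorbance at 450 nm in triplicate. IC50 taken from dose–response curves.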

[2] = test system: RAW264.7; assay: Inhibition of LPS-induced NFkappaB (unknown origin) activation expressed in mouse RAW264.7 cells at 4 uM pretreated for 30 mins followed by LPS-stimulation after 8 hrs by luciferase reporter gene assay relative to control; assay type: cell-based; conditions: Homo sapiens
In short: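 RAW264.7 cells stably carrying an NF-κB luciferase reporter were pretreated with compounds for 30 min at 4, 2, 1 and 0.5 μM. They were then stimulated with 1 μg/mL LPS for 8 h. Luciferase activity was measured in triplicate. BAY11-7082 at 5 μM served as positive control.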

[3] = test system: RAW264.7; assay: Cytotoxicity against mouse RAW264.7 cells at 0.5 to 4 uM after 8 hrs by MTT assay; assay type: cell-based; conditions: raw264.7, 8 h
In short: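 Luciferase-reporter RAW264.7 cells received compounds at 4, 2, 1 and 0.5 μM for 30 min, then 1 μg/mL LPS for 8 h. Viability at these concentrations was assessed by MTT.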

[4] = test system: ACHN; assay: Cytotoxicity against human ACHN cells after 72 hrs by CCK8 assay; assay type: functional, cell-based; in short: as §1
[5] = test system: 786-0; assay: Cytotoxicity against human 786-O cells after 72 hrs by CCK8 assay; assay type: functional, cell-based; conditions: 786-0, 72 h; in short: as §1
[6] = test system: 786-0; assay: Induction of apoptosis in human 786-O cells assessed as late apoptotic cells at 2 uM after 72 hrs by Annexin-V-FITC/propidium iodide staining based flow cytometric method (reference value: 4.2%); assay type: functional
[7] = test system: 786-0; assay: Induction of apoptosis in human 786-O cells assessed as live cells at 1 uM after 24 hrs by Annexin-V-FITC/propidium iodide staining based flow cytometric method (reference value: 81.4%); assay type: functional
[8] = test system: 786-0; assay: Cell cycle arrest in human 786-O cells assessed as accumulation at G0/G1 phase at 2 uM after 24 hrs by propidium iodide staining based flow cytometric method (reference value: 42.07%); assay type: functional
[9] = test system: 786-0; assay: Cell cycle arrest in human 786-O cells assessed as accumulation at G2/M phase at 2 uM after 24 hrs by propidium iodide staining based flow cytometric method (reference value: 10.58%); assay type: functional
[10] = test system: 786-0; assay: Induction of apoptosis in human 786-O cells assessed as late apoptotic cells at 1 uM after 24 hrs by Annexin-V-FITC/propidium iodide staining based flow cytometric method (reference value: 7%); assay type: functional
[11] = test system: 786-0; assay: Cell cycle arrest in human 786-O cells assessed as accumulation at G2/M phase at 1 uM after 72 hrs by propidium iodide staining based flow cytometric method (reference value: 12.29%); assay type: functional
[12] = test system: 786-0; assay: Induction of apoptosis in human 786-O cells assessed as necrotic cells at 1 uM after 72 hrs by Annexin-V-FITC/propidium iodide staining based flow cytometric method (reference value: 12.5%); assay type: functional
[13] = test system: 786-0; assay: Cell cycle arrest in human 786-O cells assessed as accumulation at G0/G1 phase at 2 uM after 72 hrs by propidium iodide staining based flow cytometric method (reference value: 44.95%); assay type: functional
[14] = test system: 786-0; assay: Induction of apoptosis in human 786-O cells assessed as early apoptotic cells at 2 uM after 24 hrs by Annexin-V-FITC/propidium iodide staining based flow cytometric method (reference value: 1.6%); assay type: functional
[15] = test system: 786-0; assay: Induction of apoptosis in human 786-O cells assessed as necrotic cells at 2 uM after 24 hrs by Annexin-V-FITC/propidium iodide staining based flow cytometric method (reference value: 10%); assay type: functional
[16] = test system: 786-0; assay: Cell cycle arrest in human 786-O cells assessed as accumulation at G0/G1 phase at 1 uM after 24 hrs by propidium iodide staining based flow cytometric method (reference value: 42.07%); assay type: functional
[17] = test system: 786-0; assay: Cell cycle arrest in human 786-O cells assessed as accumulation at G2/M phase at 2 uM after 72 hrs by propidium iodide staining based flow cytometric method (reference value: 12.29%); assay type: functional
[18] = test system: 786-0; assay: Cell cycle arrest in human 786-O cells assessed as accumulation at S phase at 1 uM after 72 hrs by propidium iodide staining based flow cytometric method (reference value: 42.76%); assay type: functional
[19] = test system: 786-0; assay: Cell cycle arrest in human 786-O cells assessed as accumulation at G2/M phase at 1 uM after 24 hrs by propidium iodide staining based flow cytometric method (reference value: 10.58%); assay type: functional
[20] = test system: 786-0; assay: Induction of apoptosis in human 786-O cells assessed as early apoptotic cells at 1 uM after 24 hrs by Annexin-V-FITC/propidium iodide staining based flow cytometric method (reference value: 1.6%); assay type: functional
[21] = test system: 786-0; assay: Induction of apoptosis in human 786-O cells assessed as late apoptotic cells at 1 uM after 72 hrs by Annexin-V-FITC/propidium iodide staining based flow cytometric method (reference value: 4.2%); assay type: functional
[22] = test system: 786-0; assay: Cell cycle arrest in human 786-O cells assessed as accumulation at S phase at 1 uM after 24 hrs by propidium iodide staining based flow cytometric method (reference value: 47.35%); assay type: functional
[23] = test system: 786-0; assay: Cell cycle arrest in human 786-O cells assessed as accumulation at S phase at 2 uM after 72 hrs by propidium iodide staining based flow cytometric method (reference value: 42.76%); assay type: functional
[24] = test system: 786-0; assay: Induction of apoptosis in human 786-O cells assessed as live cells at 2 uM after 24 hrs by Annexin-V-FITC/propidium iodide staining based flow cytometric method (reference value: 81.4%); assay type: functional
[25] = test system: 786-0; assay: Cell cycle arrest in human 786-O cells assessed as accumulation at S phase at 2 uM after 24 hrs by propidium iodide staining based flow cytometric method (reference value: 47.35%); assay type: functional
[26] = test system: 786-0; assay: Induction of apoptosis in human 786-O cells assessed as early apoptotic cells at 1 uM after 72 hrs by Annexin-V-FITC/propidium iodide staining based flow cytometric method (reference value: 1.2%); assay type: functional
[27] = test system: 786-0; assay: Induction of apoptosis in human 786-O cells assessed as early apoptotic cells at 2 uM after 72 hrs by Annexin-V-FITC/propidium iodide staining based flow cytometric method (reference value: 1.2%); assay type: functional
[28] = test system: 786-0; assay: Induction of apoptosis in human 786-O cells assessed as live cells at 2 uM after 72 hrs by Annexin-V-FITC/propidium iodide staining based flow cytometric method (reference value: 82.2%); assay type: functional
[29] = test system: 786-0; assay: Induction of apoptosis in human 786-O cells assessed as live cells at 1 uM after 72 hrs by Annexin-V-FITC/propidium iodide staining based flow cytometric method (reference value: 82.2%); assay type: functional
[30] = test system: 786-0; assay: Induction of apoptosis in human 786-O cells assessed as necrotic cells at 1 uM after 24 hrs by Annexin-V-FITC/propidium iodide staining based flow cytometric method (reference value: 10%); assay type: functional
[31] = test system: 786-0; assay: Induction of apoptosis in human 786-O cells assessed as late apoptotic cells at 2 uM after 24 hrs by Annexin-V-FITC/propidium iodide staining based flow cytometric method (reference value: 7%); assay type: functional
[32] = test system: 786-0; assay: Cell cycle arrest in human 786-O cells assessed as accumulation at G0/G1 phase at 1 uM after 72 hrs by propidium iodide staining based flow cytometric method (reference value: 44.95%); assay type: functional
[33] = test system: 786-0; assay: Induction of apoptosis in human 786-O cells assessed as necrotic cells at 2 uM after 72 hrs by Annexin-V-FITC/propidium iodide staining based flow cytometric method (reference value: 12.5%); assay type: functional

In the case of `C[C@]1(COC(=O)c2ccc([N+](=O)[O-])cc2)CCC[C@]2(C)[C@H]3COC(=O)C3=C[C@@H](O)[C@@H]12`, the IC50 [1] is reported as 23 µM, the inhibition [2] is reported as 16% and the Activity [3] is reported as “Non-Toxic”. The IC50 [4] was 30 µM and the IC50 [5] was 24 µM.

With `CO[C@H]1C2=C(COC2=O)[C@@]2(C)CCC[C@](C)(CO)[C@@H]2[C@@H]1O` the Activity [3] was “Non-Toxic”.

With `CC(=O)OC[C@@]1(C)CCC[C@]2(C)[C@H]3COC(=O)C3=C[C@@H](OC(=O)c3ccc([N+](=O)[O-])cc3)[C@@H]12` the IC50 [1] was 11 µM, the Activity [3] was “Non-Toxic” and the IC50 [4] was 13 µM. It also gave an IC50 [5] of 14 µM.

For `C[C@]1(CO)CCC[C@]2(C)[C@H]3COC(=O)C3=C[C@@H](OC(=O)c3ccc([N+](=O)[O-])cc3)[C@@H]12`, the IC50 [1] was 30 µM, the IC50 [4] was 25 µM and the IC50 [5] was 20 µM.

`CNC(=O)c1cc(Oc2ccc(NC(=O)Nc3ccc(Cl)c(C(F)(F)F)c3)cc2)ccn1` [SORAFENIB] showed an IC50 [1] of 7 µM, an IC50 [4] of 3.4 µM and an IC50 [5] of 4.9 µM.

Compound `CC(=O)OC[C@@]1(C)CCC[C@@]2(C)[C@H]1[C@H](OC(=O)c1ccc([N+](=O)[O-])cc1)C=C1C(=O)OC[C@@]12O` has an Activity [6] of 9.1%, an Activity [7] of 78.6% and an Activity [8] of 42.23%. The Activity [9] was 7.86%, the Activity [10] was 4.3% and the IC50 [1] was 5.3 µM. It also gave an Activity [11] of 13.06%, an Activity [12] of 18.6% and an Activity [13] of 51.06%. The Activity [14] was 1.1%, the Activity [15] was 26% and the Activity [16] was 38%. The Activity [17] was 13.38%, the Activity [18] was 32.77% and the Activity [19] was 8.53%. The Activity [20] was 1.3%, the Activity [21] was 5% and the Activity [3] was “Non-Toxic”. It also gave an Activity [22] of 47%, an Activity [23] of 35.56% and an Activity [24] of 66.5%. For the same compound, the Activity [25] was 49.91%, the Activity [26] was 1.7% and the Activity [27] was 1%. It also gave an Activity [28] of 58.3%, an Activity [29] of 74.7% and an Activity [30] of 15.8%. For the same compound, the Activity [31] was 6.5%, the IC50 [4] was 4.1 µM and the Activity [32] was 54.16%. It also gave an Activity [33] of 31.5% and an IC50 [5] of 2.3 µM.

For `C[C@]1(CO)CCC[C@@]2(C)[C@H]1[C@H](OC(=O)c1ccc([N+](=O)[O-])cc1)C=C1C(=O)OC[C@@]12O`, the IC50 [1] was 1.5 µM, the IC50 [4] was 1.5 µM and the IC50 [5] was 0.89 µM.

Work on `C[C@]1(COC(=O)c2ccc([N+](=O)[O-])cc2)CCC[C@@]2(C)[C@H]1[C@H](O)C=C1C(=O)OC[C@@]12O` yielded an IC50 [1] of 8.2 µM, an IC50 [4] of 11 µM and an IC50 [5] of 4.3 µM.
